# proCasp3 act = activates human procaspase-3; recombinant procaspase-3 D3A, Ac-DEVD-pNA absorbance 405 nm; activation, % at 8.5 µM; 0.11% of 330,000 active; AID 463141;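 active = activation above the mean of all tested compounds plus 3 SD, cut at about 21% in these data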;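 also: 0% = DMSO alone and 100% = DMSO wells spiked with extra 5 µM PC-3 D3A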
# Target sequence (P42574 whole entry D9A/D28A/D175A): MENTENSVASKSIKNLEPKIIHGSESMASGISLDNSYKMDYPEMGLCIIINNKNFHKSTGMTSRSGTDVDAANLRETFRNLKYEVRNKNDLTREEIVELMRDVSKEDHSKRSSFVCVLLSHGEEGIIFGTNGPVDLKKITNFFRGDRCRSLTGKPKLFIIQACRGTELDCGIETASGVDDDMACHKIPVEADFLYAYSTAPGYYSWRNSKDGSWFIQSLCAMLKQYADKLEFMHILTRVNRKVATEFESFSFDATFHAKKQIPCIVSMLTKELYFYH
#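 Evaluation: percent activation relative to control range; Material: Procaspase-3 D3A mutant, all three cleavage aspartates alanine; Compound: single dose, 8.5 µM nominal compound, 0.8% DMSO; Replication: one well per compound; Signal: absorbance at 405 nm, 0 and 120 min; Schedule: 1 h preincubation plus 2 h reaction at 25 °C.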
# FXN GAA850 act = activators of GAA850 frataxin (FXN) promoter; HEK293 lucGAA850 FXN promoter luciferase reporter, 24 h; percent of 10 µM SAHA response; 0.56% of 360,000 active; activation, % at 6 µM;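 active = activation above the average of all compounds screened plus 3 SD, cutoff fixed separately per campaign, cut at about 7.5% in these data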;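 also: 0% = DMSO wells and 100% = 10 µM SAHA wells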
# proCasp7 act = activates human procaspase-7, counter-screen for procaspase-3 activators; P55210; recombinant procaspase-7, Ac-DEVD-pNA absorbance 405 nm; D23A/D198A/D206A triple mutant, cannot self-cleave; scale: DMSO 0, 5 µM enzyme 100; activation, % at 8.5 µM; 0.093% of 330,000 active;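 active = percent activation above the screen-wide mean plus 3 SD, cut at about 25% in these data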
#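 Material: Procaspase-7 triple mutant (PC-7 D3A) | Quantity: 2 µM procaspase-7 mutant as dispensed | Reagent: DEVD-pNA substrate | Times: 1 h preincubation, 2 h reaction | Technique: 405 nm absorbance of p-nitroaniline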
# GAA30 FXN cntr = GAA30 FXN promoter activation counter-screen; shares compounds with FXN GAA850 act; HEK293 lucGAA30 FXN promoter luciferase, 24 h; DMSO = 0%, 5 µM ipriflavone = 100%; activation, % at 6 µM; 66% of 1,900 active; AID 588350;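 active = mean activation above the mean of solvent-only control wells plus 3 SD, cut at about 22% in these data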;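 also: counterscreen of GAA850 promoter hits where activity marks nonselective or luminescence artifacts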
# FXN GAA850 conf = GAA850 FXN promoter activation confirmation | shares compounds with FXN GAA850 act | HEK293 lucGAA850 FXN promoter luciferase reporter, 24 h; 100% = activation by SAHA | activation, % at 6 µM | 86% of 1,900 active | AID 588351;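 active = mean activation above a set limit taken from the primary screen, cut at about 8% in these data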;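 also: 0% = DMSO wells and 100% = 10 µM SAHA wells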
# An asterisk follows results filed as active; . = not tested or not shown. Hits are enriched below; roughly 0.7% of the tested compounds scored in any of these assays.
SMILES,proCasp3 act,FXN GAA850 act,proCasp7 act,GAA30 FXN cntr,FXN GAA850 conf
C/C(=N\NC(=O)c1sccc1C)c1ccncc1,0,8.2*,-12,82*,32*
COc1cc(/C=C2\SC(=S)N(Nc3ccccc3)C2=O)ccc1O,-2,3,-17,.,.
COc1cc(/C=N/Nc2ccccn2)ccc1OCC(C)C,-7,7.8*,-1,87*,38*
CCCCn1nc(C(=O)NC2CCCCCC2)c2ccccc2c1=O,-2,-1,-4,.,.
COc1ccccc1OCc1cc(C(=O)NCc2ccc(N3CCCC3=O)cc2)no1,-2,5,4,.,.
Nn1cnc2c(ncn2C2OC(CO)C(O)C2O)c1=O (stereo unspecified),.,13*,.,14,6
CC(=O)c1cccc(Nc2nc(-c3cccnc3)cs2)c1,.,5,.,.,.
COc1ccc(CCNC(=O)c2ccc3c(=O)n4c(nc3c2)CCC4)cc1OC,.,2,.,.,.
CC(=O)N1CCN(c2ccc(NC(=O)c3ccc([N+](=O)[O-])o3)cc2Cl)CC1,2,7.7*,3,41*,28*
Cc1c(-c2nc(N)nc(Nc3ccc(F)cc3)n2)oc2ccccc12,-10,9.8*,3,89*,38*
COC(=O)c1ccc(COC(=O)CNC(=O)c2ccco2)cc1,5,0,12,.,.
CCSc1nnc(NC(=O)C2CSC3(C)CCC(=O)N23)s1 (stereo unspecified),6,1,10,.,.
Cc1ccc(Cn2c(Sc3ncccn3)nc3c2c(=O)[nH]c(=O)n3C)cc1,1,-2,-1,.,.
CC(C)NC(=O)COC(=O)c1ccccc1C(=O)c1ccccc1,8,-2,7,.,.
CC1(C)OC(=O)N(c2ccccc2)C12C=Cc1c(ccc3ccccc13)O2 (stereo unspecified),6,2,0,.,.
Cc1cc(C(=O)N(C)CC(=O)Nc2ccc(F)c(F)c2F)no1,-3,1,1,.,.
COc1cccc(C(c2c(N)[nH]c(=S)[nH]c2=O)c2c(N)[nH]c(=S)[nH]c2=O)c1,-10,1,-7,.,.
COCCn1c(C)cc(C(=O)CN2C(=O)NC3(CCCCCC3)C2=O)c1C,-6,2,6,.,.
CNC(=O)c1sc2nc(-c3ccc(OC)cc3)cn2c1C,-6,5,-4,.,.
COc1ccc(S(=O)(=O)N2CCCC(C(=O)NCC3CCCO3)C2)cc1OC (stereo unspecified),-1,1,-9,.,.
CCn1ncc(CN2CCC(Oc3cc(C(=O)NC4CC4)ccc3OC)CC2)c1C,.,0,.,.,.
Cc1sc(N)nc1-c1ccc2c(c1)OCCO2,3,2,1,.,.
O=C(O)c1ccc(N/N=C/c2ccc(-c3cccc(Cl)c3)o2)cc1,-18,11*,-51,112*,42*
O=C(CSc1ncn[nH]1)Nc1ccc(Cl)c(S(=O)(=O)N2CCOCC2)c1,4,1,1,.,.
Cc1ccc([N+](=O)[O-])cc1N/C=C/C(=O)c1ccco1,-2,9.3*,-1,27*,25*
SMILES,proCasp3 act,FXN GAA850 act,proCasp7 act,GAA30 FXN cntr,FXN GAA850 conf
CCN(CC)C(=O)N1CCn2c(nc3ccccc32)C1,3,0,-2,.,.
COc1ccccc1NC(=O)c1ccccc1C(=O)Nc1ccccc1OC,2,-1,10,.,.
COc1cccc(-c2sc3ccc(OC)cc3c2C#CC(C)(C)O)c1,-3,3,-9,.,.
Cc1ccc(OCc2ccc(Br)cc2)c([N+](=O)[O-])n1,-10,.,9,.,.
Cn1c(=O)[nH]c(=O)c2c1nc([N+](=O)[O-])n2Cc1ccccc1,-4,8.5*,-2,-121,-30
N#Cc1ccc(/C=C(\C(=O)C(=O)O)c2ccc3ccccc3n2)cc1,6,8.3*,-4,132*,43*
Cn1cc(C2=C(c3ccc(Cl)cc3Cl)C(=O)NC2=O)c2ccccc21,-13,12*,-20,10,9.2*
C[C@H](CO)N1C[C@H](C)[C@@H](CN(C)S(=O)(=O)c2cccs2)Oc2ccc(NC(=O)Nc3ccc4c(c3)OCO4)cc2C1=O,-2,-1,-9,.,.
COCc1c(C(=O)Nc2cccc(S(=O)(=O)N3CCCCC3)c2)oc2ccccc12,0,2,-6,.,.
